The results in this text go back to ChEMBL document CHEMBL3102806, “1,2,4-Triazole/oxime hybrids as new strategy for nitric oxide donors: Synthesis, anti-inflammatory, ulceroginicity and antiproliferative activities” (Eur J Med Chem, 2014).

In series [1] the test system is SN12C. Kind of series: Growth inhibition of human SN12C cells assessed as cell growth at 10^-5 M after 48 hrs by sulforhodamine B assay relative to control. Format: functional. Particulars: read-out: Activity; call rule not given here. The procedure, abridged:
(§1)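 NCI primary screen across about 60 human tumour cell lines. Single dose of 10^-5 M, cultures incubated 48 h, end point by sulforhodamine B protein staining read spectrophotometrically. Results are given as percent growth of treated cells relative to untreated control cells.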

In series [2] the test system is HCT-116. Kind of series: Growth inhibition of human HCT116 cells assessed as cell growth at 10^-5 M after 48 hrs by sulforhodamine B assay relative to control. It counts as functional. Particulars: HCT-116, 48 h, read-out: Activity. Summed up:
(§2)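 NCI ~60 human tumour cell line screen. Single concentration of 10^-5 M added to cultures for 48 h. End point by sulforhodamine B protein staining read spectrophotometrically. Percent growth relative to untreated control cells.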

The nature of series [3]: Growth inhibition of human RXF393 cells assessed as cell growth at 10^-5 M after 48 hrs by sulforhodamine B assay relative to control. Particulars: RXF 393, 48 h, read-out: Activity. Format: functional. Summed up: (§3)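 NCI primary screen, one-dose format across about 60 human tumour cell lines. Single addition at 10^-5 M with 48 h incubation; SRB protein-binding dye end point read spectrophotometrically. Reported as percent growth of treated cells versus untreated controls.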
A general note: In SRB staining, fixed cells bind dye roughly in proportion to their protein.

The test system of series [4] is DU-145. Kind of series: Growth inhibition of human DU145 cells assessed as cell growth at 10^-5 M after 48 hrs by sulforhodamine B assay relative to control. The note with it: DU-145, 48 h, read-out: Activity. It counts as functional. Summed up: as §2
In series [5] the test system is IGROV-1. Briefly: Growth inhibition of human IGROV1 cells assessed as cell growth at 10^-5 M after 48 hrs by sulforhodamine B assay relative to control. Particulars: IGROV-1, 48 h, read-out: Activity. It counts as functional. The procedure, abridged:
as §2

The nature of series [6]: Growth inhibition of human EKVX cells assessed as cell growth at 10^-5 M after 48 hrs by sulforhodamine B assay relative to control. Format: functional. The note with it: read-out: Activity. Summed up: as §2
Series [7] is described as follows: Growth inhibition of human HOP92 cells assessed as cell growth at 10^-5 M after 48 hrs by sulforhodamine B assay relative to control. The note with it: HOP-92, 48 h, read-out: Activity. Format: functional. Summed up: as §2
Series [8] deals with SK-OV-3. Kind of series: Growth inhibition of human SKOV3 cells assessed as cell growth at 10^-5 M after 48 hrs by sulforhodamine B assay relative to control. Format: functional. Particulars: SK-OV-3, 48 h, read-out: Activity. Summed up:
as §1

Series [9] concerns SR. Kind of series: Growth inhibition of human SR cells assessed as cell growth at 10^-5 M after 48 hrs by sulforhodamine B assay relative to control. It counts as functional. The note with it: read-out: Activity. The procedure, abridged:
as §1

Series [10] is described as follows: Growth inhibition of human NCI-ADR-RES cells assessed as cell growth at 10^-5 M after 48 hrs by sulforhodamine B assay relative to control. It counts as functional. The note with it: read-out: Activity. The procedure, abridged:
as §3

Series [11] concerns TK-10. Kind of series: Growth inhibition of human TK10 cells assessed as cell growth at 10^-5 M after 48 hrs by sulforhodamine B assay relative to control. It counts as functional. The note with it: TK-10, 48 h, read-out: Activity. Summed up:
as §1

Series [12] concerns NCI-H226. Kind of series: Growth inhibition of human NCI-H226 cells assessed as cell growth at 10^-5 M after 48 hrs by sulforhodamine B assay relative to control. It counts as functional. The note with it: NCI-H226, 48 h, read-out: Activity. Summed up:
as §3

Series [13] can be described thus: Induction of nitric oxide release in phosphate buffer at 10^-4 M at pH 7.4 after 6 hrs by Griess colorimetric method in presence of N-acetylcysteine. Format: physicochemical. The note with it: pH 7.4, 6 h, 100 µM. The procedure, abridged:
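Final drug concentration 10^-4 M, added from DMF into 1:1 50 mM phosphate buffer (pH 7.4)/MeOH containing 5 × 10^-4 M N-acetylcysteine, at 37 °C. Nitrite read with Griess reagent after 10 min at room temperature, absorbance at 546 nm. Calibration with sodium nitrite standards (10–80 nmol/ml). Reported as mol NO per mol, n = 4 reaction mixtures.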

For series [14], the system named is HL-60(TB). Kind of series: Growth inhibition of human HL-60(TB) cells assessed as cell growth at 10^-5 M after 48 hrs by sulforhodamine B assay relative to control. It counts as functional. Particulars: HL-60, 48 h, read-out: Activity. The procedure, abridged: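 NCI primary screen across about 60 human tumour cell lines. Single dose of 10^-5 M, 48 h incubation, sulforhodamine B protein-dye end point read spectrophotometrically. Reported as percent growth of treated cells versus untreated control cells.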

Series [15] has as its system CCRF-CEM. Kind of series: Growth inhibition of human CCRF-CEM cells assessed as cell growth at 10^-5 M after 48 hrs by sulforhodamine B assay relative to control. It counts as functional. The note with it: read-out: Activity. Summed up: as §2
Series [16] has as its system MDA-MB-435. Briefly: Growth inhibition of human MDA-MB-435 cells assessed as cell growth at 10^-5 M after 48 hrs by sulforhodamine B assay relative to control. It counts as functional. The note with it: MDA-MB-435, 48 h, read-out: Activity. Summed up: as §3
Series [17] deals with SK-MEL-5. Briefly: Growth inhibition of human SK-MEL-5 cells assessed as cell growth at 10^-5 M after 48 hrs by sulforhodamine B assay relative to control. Format: functional. The note with it: SK-MEL-5, 48 h, read-out: Activity. The procedure, abridged: as §1
Series [18] deals with SK-MEL-28. Briefly: Growth inhibition of human SK-MEL-28 cells assessed as cell growth at 10^-5 M after 48 hrs by sulforhodamine B assay relative to control. It counts as functional. The note with it: SK-MEL-28, 48 h, read-out: Activity. The procedure, abridged:
as §1

Series [19] can be described thus: Induction of nitric oxide release in HCl buffer at 10^-4 M at pH 1 after 1 hr by Griess colorimetric method in presence of N-acetylcysteine. Format: physicochemical. Particulars: pH 1, 1 h, 100 µM. Summed up: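 Same Griess nitrite procedure at 10^-4 M final drug with N-acetylcysteine at 37 °C, but with 0.1 N HCl (pH 1) in place of the pH 7.4 phosphate buffer. Absorbance at 546 nm against a sodium nitrite calibration curve.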
(In general: The Griess reaction detects nitrite, a stable product of nitric oxide.)

Series [20] concerns Rattus norvegicus. Briefly: Ulcerogenic activity in albino rat carrageenan-induced paw edema model assessed as ulcer index at 0.28 mmol/kg, po (reference value: 0.60 +/- 0.05). Format: toxicity, organism-based. The note with it: in vivo. Summed up:
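Rats given the compound orally at 0.28 mmol/kg, suspended in 0.5% aqueous CMC; vehicle-only control, n = 4 per group. Gastric ulcers graded by area: I (<1 mm²), II (1–3 mm²), III (>3 mm²). Ulcer index = 1×(level I count) + 2×(level II) + 3×(level III). Mean ± SEM, one-way ANOVA versus control.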

Series [21] has as its system ACHN. Briefly: Growth inhibition of human ACHN cells assessed as cell growth at 10^-5 M after 48 hrs by sulforhodamine B assay relative to control. The note with it: read-out: Activity. It counts as functional. The procedure, abridged: as §2
In series [22] the test system is Rattus norvegicus. Kind of series: Antiinflammatory activity in albino rat assessed as inhibition of carrageenan-induced paw edema at 0.28 mmol/kg, po administered 30 mins prior to carrageenan-challenge measured after 1 hr relative to control. Format: functional. Summed up: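 Male albino rats in groups of four were fasted 24 h with water allowed. Dosing was oral at 0.28 mmol/kg, suspended in 0.5% w/v CMC; controls got CMC alone. After 30 min, 0.1 ml of 1% carrageenan in saline went subplantar into the right hind paw and saline into the left. Paw thickness was read by caliper before and at 1–5 h. % inhibition = [(VR−VL)control−(VR−VL)treated]/(VR−VL)control ×100. Mean ± SEM, n = 4, one-way ANOVA vs control.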

Series [23] has as its system MDA-MB-231. Briefly: Growth inhibition of human MDA-MB-231 cells assessed as cell growth at 10^-5 M after 48 hrs by sulforhodamine B assay relative to control. Particulars: MDA-MB-231, 48 h, read-out: Activity. It counts as functional. Summed up: as §3

For orientation: inhibition in vivo means the relative decrease from the control value, in per cent. As to `C/C(=N\O)c1ccc(NC(=O)CSc2nnc(-c3ccccc3)n2-c2ccccc2)cc1`, the growth at 10 µM in series [1] was 76.2%; in series [2] it was 97.5%; in [3], 72.5%; in series [4], 67.9%; in [5] it was 81.4%; in series [6] it was 91.9%. In addition, the growth at 10 µM in series [7] turned out to be 30.1%; in series [8] it was 80.5%; in [9] it was 106%; in series [10], 39.3%; in series [11] it was 73.7%; in [12], 72.4%. In addition, the growth at 10 µM in series [14] was determined as 90.4%; in series [15] it was 92%; in series [16], 118%; in series [17], 94.5%; in series [18] it was 48.6%; in series [21], 85.7%. The growth at 10 µM in [23] was determined as 20.9%. The results for the Activity in series [13] and in series [19] were 0.16 mol/mol and “Not Active”, respectively. Moreover, in series [20], the UI was 0.95. Moreover, the inhibition in vivo at 280 µmol/kg in series [22] was 50%.
As to `COc1ccc(-c2nnc(SCC(=O)Nc3ccc(/C(C)=N/O)cc3)n2-c2ccccc2)cc1OC`, the growth at 10 µM in [1] was found to be 71.8%; in series [2], 69.2%; in series [3], 32.4%; in series [4], 88.3%; in series [5], 70.9%; in series [6], 71.1%. Moreover, the growth at 10 µM in series [7] was -8.56%; in [8], 4.74%; in series [9], 95.4%; in series [10], 90.6%; in series [11], 41.1%; in series [12], 81.9%. Besides, the growth at 10 µM in [14] is 77.3%; in series [15] it was 98.5%; in series [16], 104%; in series [17], 94.6%; in series [18], 87.3%; in series [21], 75.5%. The growth at 10 µM in series [23] came out at 47.9%. Besides, the Activity in series [13] was 0.31 mol/mol; in series [19], “Not Active”. In addition, the UI in [20] came out at 1.11. For the same compound, the inhibition in vivo at 280 µmol/kg in [22] came out at 57%.
